# PAD4 FP inh – inhibitors of human PAD4. Q9UM07. recombinant PAD4, RCA probe fluorescence polarization. inhibition, % at 6.36 µM. 0.41% of 330,000 active;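 active = percent inhibition above a cutoff equal to the mean of all tested compounds plus 3 SD, cut at about 15% in these data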;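 also: 0% = PAD4 with RCA probe and DMSO and 100% = probe without PAD4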
# Apaf1 inhib – blocks human Apaf-1 apoptosome activity; AID 489030; inhibition, % at 20 µM; 0.71% of 330,000 active; O14727; reconstituted apoptosome caspase-3 activity, DEVD-Rh110 fluorescence; active = inhibition of at least 40% at 20 µM;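 also: plate controls were DMSO wells for no effect and DEVD-CHO caspase inhibitor wells for full effect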
#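 Medium: Hepes buffer, pH 7.5 / System: biochemical Apaf-1 apoptosome reconstitution / Measured by: Rh110 fluorescence, excitation 480 nm, emission 540 nm / Times: compound with Apaf-1, dATP, procaspase-3 30 min, then 50 min reaction, room temperature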
# PP5 inh – PP5 (human) phosphatase inhibition; P53041; purified PP5c, OMFP substrate fluorescence; inhibition, % at 6.7 µM; 0.18% of 320,000 active;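 active = inhibition above the campaign's mean inhibition across all tested compounds plus 3 SD, cut at about 9.5% in these data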;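 also: 0% = DMSO only and 100% = 100 µM cantharidin control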
# Target sequence (P53041 whole entry, looked up): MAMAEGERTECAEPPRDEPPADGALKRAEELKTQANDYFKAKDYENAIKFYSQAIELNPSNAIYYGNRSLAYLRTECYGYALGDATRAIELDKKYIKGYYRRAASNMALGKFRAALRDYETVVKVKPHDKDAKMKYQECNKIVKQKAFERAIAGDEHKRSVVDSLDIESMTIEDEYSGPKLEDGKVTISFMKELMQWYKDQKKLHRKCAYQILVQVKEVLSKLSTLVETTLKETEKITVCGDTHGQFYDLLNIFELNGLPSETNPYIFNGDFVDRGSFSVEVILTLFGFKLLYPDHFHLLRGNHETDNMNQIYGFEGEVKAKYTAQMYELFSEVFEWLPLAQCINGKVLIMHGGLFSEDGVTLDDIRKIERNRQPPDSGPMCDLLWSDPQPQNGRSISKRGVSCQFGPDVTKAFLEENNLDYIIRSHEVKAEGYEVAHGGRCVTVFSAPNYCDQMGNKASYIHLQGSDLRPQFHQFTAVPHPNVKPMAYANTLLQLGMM
# Fh CTSL1 inh – blocks F. hepatica cathepsin L1 in PFM18AAP counter-screen; recombinant F. hepatica cathepsin L1, Z-Leu-Arg-MCA fluorescence; 0.49% of 300,000 active; inhibition, % at 5.96 µM; AID 1906;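 active = inhibition above the mean of all tested compounds plus 3 SD, set per screening campaign, cut at about 17% in these data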;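 also: 0% = plate median of test compound wells and 100% = 1 µM Z-Phe-Ala-diazomethylketone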
# GSTO1 counter – blocks human GSTO1 in RBBP9 counter-screen; inhibition, % at 5.96 µM; P78417; recombinant GSTO1, activity-based probe fluorescence polarization; 1.1% of 300,000 active;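 active = inhibition above the campaign mean inhibition plus 3 SD, cut at about 35% in these data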;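 also: 0% = GSTO1-1 with DMSO and 100% = wells lacking GSTO1-1 enzyme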
# UCH37 DUB inh – blocks the human deubiquitinase UCH37; Q9Y5K5; inhibition, % (test concentration not listed); purified proteasome/UCH37, Ub-AMC cleavage fluorescence; 0.33% of 330,000 active;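 active = mean inhibition over replicate wells above about 20%, limit read from the data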;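 also: 0% = compound-free wells with enzyme and 100% = wells lacking proteasome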
#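 system = Proteasome-associated human UCH37 deubiquitinase | amount = 0.15 nM proteasome as dispensed | medium = pH 7.4 Tris-HCl (50 mM) with ovalbumin, ATP-MgCl2, DTT | incubation = 30 min preincubation with enzyme, 25 min cleavage at room temperature | detection = AMC fluorescence 355/460 nm | read-out basis = percent inhibition | controls = no-proteasome and no-compound wells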
# Apaf-1 inh conf – Apaf-1 inhibition, single-dose confirmed | reconstituted apoptosome, caspase-3 DEVD-Rh110 fluorescence | 25% of 1,800 active | shares compounds with Apaf1 inhib | AID 504614 | inhibition, % at 20 µM;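 active = mean inhibition of at least 40% at 20 µM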;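 also: plate controls were DMSO wells for no effect and DEVD-CHO caspase inhibitor control wells for full effect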
# Rh110 quench – interferes with Rh110 fluorescence, flagging false Apaf-1 inhibitors. activation (fluorescence interference), % at 20 µM. AID 504615. shares compounds with Apaf1 inhib. Rh110 fluorescence interference, quenched caspase reaction. 1,800 tested, under 10 active;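 active = signal rise of 40% or more at 20 µM, treated as a fluorescence artifact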
# Apaf1 inh interf – Apaf-1 inhibitor counter-screen fluorescence artifact | fluorescence interference counterscreen, Apaf-1 assay format | shares compounds with Apaf1 inhib | 460 tested, under 10 active | AID 588538 | IC50, µM; call rule not given here
# Numbers without * were called inactive; i = inactive; nt = no result given. Only some compounds are listed: those with a hit (about 2% of all), similar ones and a draw of the others.
SMILES,PAD4 FP inh,Apaf1 inhib,PP5 inh,Fh CTSL1 inh,GSTO1 counter,UCH37 DUB inh,Apaf-1 inh conf,Rh110 quench,others
CON=CNC(=O)Cc1cn(-c2ncc(C(F)(F)F)cc2Cl)c2ccccc12,nt,nt,nt,nt,nt,-0.2,nt,nt,
Cc1nc2sccn2c(=O)c1CCN1CCC(=C(c2ccc(F)cc2)c2ccc(F)cc2)CC1,-11.5,42.3*,6.8,3.2,-3.2,1.3,18.8,8.5,
CC[C@@H](C)[C@@H]1CN([C@@H](CN2CCC[C@H]2CN2C(N)=NC[C@H]2C(C)C)C(C)C)C(=N)N1CCCC1CCCC1,3.0,40.5*,nt,nt,nt,5.4,0.4,-9.3,
O=C(ON=C1CCCc2ccccc21)c1cccc(Cl)c1,nt,nt,nt,nt,nt,3.5,nt,nt,
CC(Oc1ccc(Br)cc1)C(=O)NCC(C)(C)N1CCOCC1 (configuration not stated),-1.2,47.4*,0.3,8.0,-0.2,3.3,34.0,-1.5,
O=C(CN(c1ccc(Cl)cc1)S(=O)(=O)c1ccccc1)NN=Cc1ccco1,nt,nt,nt,nt,nt,3.8,nt,nt,
O=C(CCS(=O)(=O)Cc1ccc(Cl)cc1)NCCCN1CCN(c2ccccc2F)CC1,-5.0,-10.4,4.2,-0.5,-0.6,-0.2,nt,nt,
COc1ccc(C(=O)c2coc3c2C(=O)C(=O)c2ccccc2-3)cc1,-10.9,19.9,2.9,-2.6,23.8,10.9,nt,nt,
C=CCn1c(SCC(=O)N(CC)C2CCS(=O)(=O)C2)nnc1-c1ccccc1 (configuration not stated),-4.8,61.4*,-0.4,nt,nt,-1.6,35.6,-7.1,
CC(=O)Oc1ccc(C=NNC(=O)C2CCCN2S(=O)(=O)c2ccc(Cl)cc2)cc1 (configuration not stated),nt,nt,nt,nt,nt,-1.6,nt,nt,
CCCCCCCCCCCCOC(=O)C[N+](C)(C)C,-1.6,46.2*,-2.2,-1.8,5.2,0.5,9.9,1.3,
COc1cc2c(C#N)c(N3CCc4ccccc4C3)nc(N)c2c(N)n1,-16.2,94.3*,6.6,4.2,7.5,-202.4,34.6,7.8,
O=C1C2C3CCC(O3)C2C(=O)N1c1cccc(O)c1 (configuration not stated),1.5,3.0,2.3,0.6,6.0,0.8,nt,nt,
CCOc1cc2c(C#N)c(N3CCCCC3)nc(N)c2c(N)n1,-9.7,96.8*,4.8,2.3,-5.1,-96.1,36.7,0.2,
Cc1cc2nn(-c3ccc(Cl)cc3)nc2cc1N,-2.8,49.5*,-1.0,3.9,12.4,nt,22.4,2.8,
CN(C)CCCNC(=O)CC1C[C@H](C(=O)N2CCCCC2)[C@@]2(CCc3ccccc3)c3[nH]c4ccccc4c3CCN2C1=O (some centres not stated),1.5,45.9*,nt,nt,nt,2.9,10.9,0.0,
CCN(CC)C(=O)[C@H]1C[C@H](CC(=O)NCc2cccc(C(F)(F)F)c2)C(=O)N2CCc3c([nH]c4ccc(Cl)cc34)[C@]12C,-1.4,46.4*,nt,nt,nt,2.6,29.4,17.4,
CNC(=S)NN=C(C)c1ccc(Cl)s1,nt,nt,nt,nt,nt,7.1,nt,nt,
Cc1cccc(NC(=O)CSCC(=O)N(C)Cc2ccc(Cl)c(Cl)c2)c1,-5.1,62.6*,6.4,nt,nt,4.8,45.9*,12.2,Apaf1 inh interf=>100
CC(C)NC(=O)NC(=O)COC(=O)c1ccc([N+](=O)[O-])cc1Cl,-5.8,6.8,-1.4,0.5,2.0,-2.0,nt,nt,
CCOc1ccc(CNC(=S)N/N=C/c2ccncc2)cc1,1.1,-5.3,-0.9,5.8,2.5,nt,nt,nt,
CN1/C(=N\O)c2cccc3cccc1c23,-16.3,86.2*,3.5,-1.0,13.2,nt,20.0,-0.1,
CCOc1ccc(-c2cc(C(=O)NCCCn3ccnc3)c3cc(Br)ccc3n2)cc1,-4.2,42.5*,3.6,2.5,-9.9,nt,-0.6,9.1,
CCN1/C(=C/c2ccc3cc(C)ccc3[n+]2CC)Sc2ccc3sccc3c21,-90.5,62.2*,-0.9,2.3,-108.0,9.8,59.7*,-9.1,Apaf1 inh interf=>100
CCc1ccc(N2C(=O)C(Cl)=C(Nc3ccc(C(=O)N4CCCC4)cc3)C2=O)cc1,5.2,41.4*,0.5,nt,nt,5.1,7.4,9.8,
SMILES,PAD4 FP inh,Apaf1 inhib,PP5 inh,Fh CTSL1 inh,GSTO1 counter,UCH37 DUB inh,Apaf-1 inh conf,Rh110 quench,others
NS(=O)(=O)c1ccc(NN=Cc2ccc(O)cc2O)c([N+](=O)[O-])c1,nt,nt,nt,nt,nt,4.9,nt,nt,
COc1ccc(-c2cnc3nc(N=CN(C)C)nn3c2N=CN(C)C)cc1,nt,nt,nt,nt,nt,0.1,nt,nt,
CCCCNc1c(-c2ccc(OC)c(SC3CCCCC3)c2)nc2cnccn12,2.0,36.1,4.9,6.9,3.3,-103.8,nt,nt,
CCCCNc1c(-c2ccc(SC3CCCCC3)cc2)nc2cnccn12,-2.7,41.7*,nt,nt,nt,-170.9,33.0,26.4,
CC(=NNC(=O)c1cccc(C)c1)c1c(O)cc(C)oc1=O,nt,nt,nt,nt,nt,7.7,nt,nt,
CN(C)c1cccc2cccc(N(C)C)c12,-0.8,89.4*,-2.2,0.9,1.6,-4.9,19.4,-2.9,
CC(=O)Oc1ccc(C=NNS(=O)(=O)c2ccc(C)cc2)c(OC(C)=O)c1,nt,nt,nt,nt,nt,5.6,nt,nt,

# Compound activity deposited in PubChem by several laboratories.
